Results on seven compounds are retold here after ChEMBL document CHEMBL1145326, “Antimycobacterial agents. Novel diarylpyrrole derivatives of BM212 endowed with high activity toward Mycobacterium tuberculosis and low cytotoxicity” (2006).

≈ marks a conversion by molar mass, not a printed value.

In assay [1] the test system is Vero. The assay is described as follows: Cytotoxicity against Vero cell line. It counts as functional, Chlorocebus sabaeus. The method in brief: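 Vero cells were cultured for 24 h, then the medium was replaced with medium holding decreasing compound concentrations. After 5 days the cells were trypsinised and counted in a Neubauer chamber, in triplicate. MNTD₅₀ (µg/mL) is the concentration that decreased cell multiplication by less than 50% of control.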

For assay [2], the system named is Mycobacterium tuberculosis. As to the kind of experiment: Antibacterial activity against intramacrophagic Mycobacterium tuberculosis. It counts as functional.
Assay [3] concerns Vero. As to the kind of experiment: Protection index, cytotoxicity against Vero cell line/antibacterial activity against Mycobacterium tuberculosis 103471. The assay is classed as functional. The method in brief:
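Protection index is the ratio of Vero-cell MNTD₅₀ (cell counts after 5-day exposure) to the MIC against M. tuberculosis CIP 103471. The MIC came from 2-fold tube dilution, inoculum 10⁵–10⁶ CFU/mL, 37 °C.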

Assay [4] deals with Mycobacterium tuberculosis. As to the kind of experiment: Antibacterial activity against Mycobacterium tuberculosis 103471. The assay is classed as functional. An outline of the steps:
(§1)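 MIC by serial 2-fold tube dilution. Compound DMSO stocks were filter-sterilised (0.2 µm) and diluted in water. Tubes were inoculated with 10⁵–10⁶ CFU/mL of each mycobacterium and incubated at 37 °C for 3–21 days. Each run included a drug-free control tube. Values are in µg/mL.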

For assay [5], the system named is Mycolicibacterium smegmatis. The assay is described as follows: Antibacterial activity against Mycobacterium smegmatis. It counts as functional. An outline of the steps: as §1
The next assay deals with Mycobacterium avium. As to the kind of experiment: Antibacterial activity against Mycobacterium avium. The assay is classed as functional. The method in brief:
as §1

The next assay has as its system Mycobacterium marinum. The assay is described as follows: Antibacterial activity against Mycobacterium marinum. It counts as functional. An outline of the steps:
as §1

A word on the MIC: it is the smallest concentration in the dilution series that meets the test's criterion for growth inhibition. `Cc1ccc(-c2cc(CN3CCSCC3)c(C)n2-c2ccc(F)cc2)cc1`: the “Maximal non-toxic dose 50” value with Vero [1] came out at 64 µg/mL. Besides, in assay [2], the MCC amounted to 3 µg/mL. The PI with Vero [3] came out at 160. The MIC worked out at 0.4 µg/mL (≈ 1.05 µM) in assay [4], 16 µg/mL (≈ 42 µM) in assay [5], 8 µg/mL (≈ 21 µM) with Mycobacterium avium and 8 µg/mL (≈ 21 µM) against Mycobacterium marinum.

As for `Cc1c(CN2CCSCC2)cc(-c2ccc(F)cc2)n1-c1ccccc1F`, in the assay on Vero [1], the “Maximal non-toxic dose 50” value is 8 µg/mL. The MCC in assay [2] stood at 3 µg/mL. In the assay with Vero [3], the PI stood at 16. Also, the MIC was 0.5 µg/mL (≈ 1.3 µM) in assay [4], 8 µg/mL (≈ 20.8 µM) in assay [5], 8 µg/mL (≈ 20.8 µM) in the assay with Mycobacterium avium and over 16 µg/mL with Mycobacterium marinum.

On to `CO[C@H]1/C=C/O[C@@]2(C)Oc3c(C)c(O)c4c(O)c(c(/C=N/N5CCN(C)CC5)c(O)c4c3C2=O)NC(=O)/C(C)=C\C=C\[C@H](C)[C@H](O)[C@@H](C)[C@@H](O)[C@@H](C)[C@H](OC(C)=O)[C@@H]1C` [RIFAMPIN], for which the “Maximal non-toxic dose 50” value in the assay on Vero [1] is 64 µg/mL. For the same compound, in assay [2], the MCC amounted to 3 µg/mL. Moreover, the PI in the assay on Vero [3] is 213. Besides, the MIC in assay [4] was 0.3 µg/mL (≈ 0.365 µM); in assay [5] it was 32 µg/mL (≈ 38.9 µM); in the assay with Mycobacterium avium, 0.3 µg/mL (≈ 0.365 µM); in the assay on Mycobacterium marinum, 0.6 µg/mL (≈ 0.729 µM).

On to `Cc1c(CN2CCSCC2)cc(-c2ccccc2F)n1-c1ccc(F)cc1`, for which, in the assay with Vero [1], the “Maximal non-toxic dose 50” value was 16 µg/mL. This compound also gave a PI in the assay on Vero [3] of 32. For the same compound, the MIC in assay [4] is 0.5 µg/mL (≈ 1.3 µM); in assay [5] it was over 16 µg/mL; against Mycobacterium avium, 16 µg/mL (≈ 41.6 µM); with Mycobacterium marinum it was over 16 µg/mL.

Turning to `Cc1c(CN2CCSCC2)cc(-c2ccc(F)cc2)n1-c1ccccc1Cl`, the “Maximal non-toxic dose 50” value with Vero [1] was 8 µg/mL. For the same compound, in the assay with Vero [3], the PI is recorded as 4. The MIC is 2 µg/mL (≈ 4.99 µM) in assay [4], over 16 µg/mL in assay [5], over 16 µg/mL against Mycobacterium avium and over 16 µg/mL against Mycobacterium marinum.

As for `Cc1c(CN2CCSCC2)cc(-c2ccc(F)cc2F)n1-c1ccc(F)cc1`, the “Maximal non-toxic dose 50” value in the assay with Vero [1] was 16 µg/mL. Further, the PI with Vero [3] was found to be 32. The MIC was 0.5 µg/mL (≈ 1.24 µM) in assay [4], over 16 µg/mL in assay [5], 16 µg/mL (≈ 39.8 µM) in the assay with Mycobacterium avium and 16 µg/mL (≈ 39.8 µM) with Mycobacterium marinum.

As for `Cc1cccc(-c2cc(CN3CCN(C)CC3)c(C)n2-c2ccc(F)cc2)c1`, the “Maximal non-toxic dose 50” value with Vero [1] came to 8 µg/mL. In the assay on Vero [3], this compound showed a PI of 0.5. In addition, the MIC in assay [4] was 16 µg/mL (≈ 42.4 µM); in assay [5] it was over 16 µg/mL; with Mycobacterium avium, 16 µg/mL (≈ 42.4 µM); against Mycobacterium marinum, over 16 µg/mL.
